Experimental data published in ChEMBL document CHEMBL1145082 (J Med Chem, 2003).

Tests used:
[1] = target: RAC-beta serine/threonine-protein kinase (Homo sapiens) (UniProt P31751); test: Inhibition of Protein kinase B beta at 10 uM; set-up: scale not given: the % may be the effect or the level left
Method in brief: (§1)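 Outsourced selectivity panel. Each kinase phosphorylated its own peptide or protein substrate in the presence of 10 µM compound and 10 µM ATP, within the linear time range. Activity given as mean percent of control incubations from duplicate determinations.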

[2] = target: Cyclin-dependent kinase 5/CDK5 activator 1 (Homo sapiens) (UniProt Q00535+Q15078); test: Inhibition of Cyclin-dependent kinase 5-p35nck5a at 10 uM; format: protein-complex assay; set-up: scale not given: the % may be the effect or the level left; method in brief: as §1
[3] = target: CDK6/cyclin D3 (Homo sapiens) (UniProt P30281+Q00534); test: Inhibition of Cyclin-dependent kinase 6-cyclin D3 at 10 uM; format: protein-complex assay; set-up: scale not given: the % may be the effect or the level left; method in brief: as §1
[4] = target: Tyrosine-protein kinase Lck (Homo sapiens) (UniProt P06239); test: Inhibition of human p56 Lck tyrosine kinase at 10 uM; set-up: scale not given: the % may be the effect or the level left
Method in brief: (§2)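 Upstate kinase selectivity panel: each kinase phosphorylated its peptide or protein substrate with 10 µM compound present and 10 µM ATP. Reactions were linear with time. Activity is reported as the mean percentage of control incubations, from duplicate determinations.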

[5] = target: CDK3/cyclin E (Homo sapiens) (UniProt P24864+O96020+Q00526); test: Inhibition of cyclin-dependent kinase 3-cyclin E at 10 uM; format: protein-complex assay; set-up: scale not given: the % may be the effect or the level left; method in brief: as §1
[6] = target: Dual specificity mitogen-activated protein kinase kinase 7 (Homo sapiens) (UniProt O14733); test: Inhibition of human Mitogen activated protein kinase kinase 7 beta at 10 uM; set-up: scale not given: the % may be the effect or the level left; method in brief: as §1
[7] = target: Fibroblast growth factor receptor 3 (Homo sapiens) (UniProt P22607); test: Inhibition of Fibroblast growth factor receptor 3 at 10 uM; set-up: scale not given: the % may be the effect or the level left; method in brief: as §1
[8] = Inhibitory activity against Protein kinase A was determined
[9] = target: RAF proto-oncogene serine/threonine-protein kinase (Homo sapiens) (UniProt P04049); test: Inhibition of human RAF proto-oncogene serine/threonine-protein kinase (c-RAF) at 10 uM; set-up: scale not given: the % may be the effect or the level left; method in brief: as §1
[10] = target: Cyclin-dependent kinase 1 (Homo sapiens, UniProt P06493); test: Inhibition of Cyclin-dependent kinase 1
Method in brief: (§3)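 Reaction started with 30–150 ng kinase, run 1 h at 30 °C. Peptides captured on streptavidin plates and counted. IC50 from 6–10 concentrations; ≥3 experiments in duplicate; ± SEM.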

[11] = target: Inhibitor of nuclear factor kappa-B kinase subunit alpha (Homo sapiens) (UniProt O15111); test: Inhibition of I kappa-B kinase alpha (IKK) at 10 uM; set-up: scale not given: the % may be the effect or the level left; method in brief: as §1
Saccharomyces cerevisiae = test: Inhibition of yeast Casein kinase I at 10 uM; set-up: scale not given: the % may be the effect or the level left; method in brief: as §2
[12] = target: Tyrosine-protein kinase Fyn (Homo sapiens) (UniProt P06241); test: Inhibition of human Fyn tyrosine kinase at 10 uM; set-up: scale not given: the % may be the effect or the level left; method in brief: as §1
[13] = target: Cyclin-dependent kinase 2/cyclin E (Homo sapiens) (UniProt P24864+P24941+O96020); test: Inhibition of Cyclin-dependent kinase 2-cyclin E at 10 uM; format: protein-complex assay; set-up: scale not given: the % may be the effect or the level left; method in brief: as §1
[14] = target: Dual specificity mitogen-activated protein kinase kinase 4 (Mus musculus) (UniProt P47809); test: Inhibition of mouse Mitogen activated protein kinase kinase 4 at 10 uM; set-up: scale not given: the % may be the effect or the level left; method in brief: as §2
[15] = target: MAP kinase-activated protein kinase 5 (Homo sapiens) (UniProt Q8IW41); test: Inhibition of human Protein kinase PRAK at 10 uM; set-up: scale not given: the % may be the effect or the level left; method in brief: as §1
[16] = target: Ribosomal protein S6 kinase alpha-5 (Homo sapiens) (UniProt O75582); test: Inhibition of human MSK-1 kinase at 10 uM; set-up: scale not given: the % may be the effect or the level left; method in brief: as §1
[17] = target: Proto-oncogene tyrosine-protein kinase Src (Homo sapiens) (UniProt P12931); test: Inhibition of human Src tyrosine kinase at 10 uM; set-up: scale not given: the % may be the effect or the level left; method in brief: as §2
[18] = target: Insulin-like growth factor 1 receptor (Homo sapiens) (UniProt P08069); test: Inhibition of Type 1 insulin like growth factor receptor at 10 uM; set-up: scale not given: the % may be the effect or the level left; method in brief: as §1
[19] = target: Mitogen-activated protein kinase 1 (Mus musculus) (UniProt P63085); test: Inhibition of mouse Mitogen-activated protein kinase 2 at 10 uM; set-up: scale not given: the % may be the effect or the level left; method in brief: as §2
[20] = target: Protein kinase C theta type (Homo sapiens, UniProt Q04759); test: Inhibition of Protein kinase C theta
Method in brief: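 Recombinant human PKCθ (5–10 mU) with histone H1 (0.1 mg/mL) and 33P-ATP, total ATP 10 µM, in 8 mM MOPS pH 7.0, 0.2 mM EDTA, 10 mM Mg acetate. Run 40 min at room temperature, stopped with phosphoric acid, then P30 filter counting. IC50 from 6–10 concentrations; ≥3 experiments in duplicate; ± SEM.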

[21] = target: MAP kinase-activated protein kinase 2 (Homo sapiens) (UniProt P49137); test: Inhibition of human MAP kinase-activated protein kinase 2 at 10 uM; set-up: scale not given: the % may be the effect or the level left; method in brief: as §1
[22] = target: Platelet-derived growth factor receptor alpha (Homo sapiens) (UniProt P16234); test: Inhibition of Platelet-derived growth factor receptor alpha at 10 uM; set-up: scale not given: the % may be the effect or the level left; method in brief: as §1
[23] = target: Calcium/calmodulin-dependent protein kinase type IV (Homo sapiens) (UniProt Q16566); test: Inhibition of Calcium/calmodulin-dependent protein kinase type IV at 10 uM; set-up: scale not given: the % may be the effect or the level left; method in brief: as §1
[24] = target: 3-phosphoinositide-dependent protein kinase 1 (Homo sapiens) (UniProt O15530); test: Inhibition of human 3-phosphoinositide-dependent protein kinase 1 at 10 uM; set-up: scale not given: the % may be the effect or the level left; method in brief: as §1
[25] = target: Glycogen synthase kinase-3 beta (Homo sapiens) (UniProt P49841); test: Inhibition of human glycogen synthase kinase-3beta (GSK3-beta) at 10 uM; set-up: scale not given: the % may be the effect or the level left; method in brief: as §2
[26] = target: Protein kinase C alpha type (Homo sapiens, UniProt P17252); test: Inhibition of human Protein kinase C alpha at 10 uM; set-up: scale not given: the % may be the effect or the level left; method in brief: as §1
[27] = target: Protein kinase C beta type (Homo sapiens, UniProt P05771); test: Inhibition of Protein kinase C beta 2
Method in brief: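 Recombinant human PKCα, PKCγ or PKCβII (5–10 mU) phosphorylating histone H1 (0.1 mg/mL) with 33P-ATP, total ATP 10 µM. Buffer 50 mM Hepes pH 7.4 with Triton X-100, CaCl2, Mg acetate, phosphatidylserine and diacylglycerol. Run 40 min at room temperature, stopped with phosphoric acid, then P30 filter counting.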

[28] = target: Serine/threonine-protein kinase Chk1 (Homo sapiens) (UniProt O14757); test: Inhibition of human Serine/threonine-protein kinase Chk1 at 10 uM; set-up: scale not given: the % may be the effect or the level left; method in brief: as §2
[29] = target: Platelet-derived growth factor receptor beta (Homo sapiens) (UniProt P09619); test: Inhibition of Platelet-derived growth factor receptor beta at 10 uM; set-up: scale not given: the % may be the effect or the level left; method in brief: as §1
[30] = target: Cyclin-dependent kinase 7/ cyclin H (Homo sapiens) (UniProt P51946+P50613); test: Inhibition of cyclin-dependent kinase 7-cyclin H at 10 uM; format: protein-complex assay; set-up: scale not given: the % may be the effect or the level left; method in brief: as §1
[31] = target: Inhibitor of nuclear factor kappa-B kinase subunit beta (Homo sapiens) (UniProt O14920); test: Inhibition of I-kappa-B-kinase beta at 10 uM; set-up: scale not given: the % may be the effect or the level left; method in brief: as §1
[32] = Inhibition of Casein Kinase I; set-up: species or system Rattus norvegicus; method in brief: as §3
[33] = target: Tyrosine-protein kinase CSK (Homo sapiens) (UniProt P41240); test: Inhibition of Csk tyrosine kinase at 10 uM; set-up: scale not given: the % may be the effect or the level left; method in brief: as §1
[34] = target: Ribosomal protein S6 kinase (P70S6K) (Homo sapiens) (UniProt Q9UBS0+P23443); test: Inhibition of human Ribosomal protein S6 kinase (p70S6K) at 10 uM; format: protein-complex assay; set-up: scale not given: the % may be the effect or the level left; method in brief: as §2
[35] = target: Protein kinase C gamma type (Homo sapiens, UniProt P05129); test: Inhibition of human Protein kinase C gamma at 10 uM; set-up: scale not given: the % may be the effect or the level left; method in brief: as §1

Tyrosine-protein kinase Fyn (Homo sapiens), sequence (P06241 2-537 limits assumed): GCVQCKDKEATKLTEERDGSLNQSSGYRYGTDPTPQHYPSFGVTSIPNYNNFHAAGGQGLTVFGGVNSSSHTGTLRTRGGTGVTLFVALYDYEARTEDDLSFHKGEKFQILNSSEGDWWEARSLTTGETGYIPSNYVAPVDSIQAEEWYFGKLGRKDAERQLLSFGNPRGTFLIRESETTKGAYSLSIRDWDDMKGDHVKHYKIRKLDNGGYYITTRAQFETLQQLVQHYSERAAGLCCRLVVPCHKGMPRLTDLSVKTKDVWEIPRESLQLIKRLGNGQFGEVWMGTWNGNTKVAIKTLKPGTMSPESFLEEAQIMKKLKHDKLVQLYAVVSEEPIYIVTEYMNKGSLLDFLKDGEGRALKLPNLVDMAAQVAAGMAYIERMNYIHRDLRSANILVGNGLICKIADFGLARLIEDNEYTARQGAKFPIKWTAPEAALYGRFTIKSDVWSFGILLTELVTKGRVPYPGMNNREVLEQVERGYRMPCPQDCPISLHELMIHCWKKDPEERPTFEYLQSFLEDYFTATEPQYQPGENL
Serine/threonine-protein kinase Chk1 (Homo sapiens), sequence (O14757 whole entry): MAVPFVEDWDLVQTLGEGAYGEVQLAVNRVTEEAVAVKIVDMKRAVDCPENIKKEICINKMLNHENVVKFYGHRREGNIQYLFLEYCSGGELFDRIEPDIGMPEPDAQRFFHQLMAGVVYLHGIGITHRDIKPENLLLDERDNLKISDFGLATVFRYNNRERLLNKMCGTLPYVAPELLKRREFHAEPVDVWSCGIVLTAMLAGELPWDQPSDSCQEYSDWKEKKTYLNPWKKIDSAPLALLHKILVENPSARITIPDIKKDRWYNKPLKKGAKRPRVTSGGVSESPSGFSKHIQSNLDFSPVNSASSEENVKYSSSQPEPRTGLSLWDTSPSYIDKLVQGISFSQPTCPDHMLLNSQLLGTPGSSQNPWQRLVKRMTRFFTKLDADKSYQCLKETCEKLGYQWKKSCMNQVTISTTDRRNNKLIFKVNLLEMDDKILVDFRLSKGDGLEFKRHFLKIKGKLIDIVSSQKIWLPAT
Platelet-derived growth factor receptor alpha (Homo sapiens), sequence (P16234 whole entry): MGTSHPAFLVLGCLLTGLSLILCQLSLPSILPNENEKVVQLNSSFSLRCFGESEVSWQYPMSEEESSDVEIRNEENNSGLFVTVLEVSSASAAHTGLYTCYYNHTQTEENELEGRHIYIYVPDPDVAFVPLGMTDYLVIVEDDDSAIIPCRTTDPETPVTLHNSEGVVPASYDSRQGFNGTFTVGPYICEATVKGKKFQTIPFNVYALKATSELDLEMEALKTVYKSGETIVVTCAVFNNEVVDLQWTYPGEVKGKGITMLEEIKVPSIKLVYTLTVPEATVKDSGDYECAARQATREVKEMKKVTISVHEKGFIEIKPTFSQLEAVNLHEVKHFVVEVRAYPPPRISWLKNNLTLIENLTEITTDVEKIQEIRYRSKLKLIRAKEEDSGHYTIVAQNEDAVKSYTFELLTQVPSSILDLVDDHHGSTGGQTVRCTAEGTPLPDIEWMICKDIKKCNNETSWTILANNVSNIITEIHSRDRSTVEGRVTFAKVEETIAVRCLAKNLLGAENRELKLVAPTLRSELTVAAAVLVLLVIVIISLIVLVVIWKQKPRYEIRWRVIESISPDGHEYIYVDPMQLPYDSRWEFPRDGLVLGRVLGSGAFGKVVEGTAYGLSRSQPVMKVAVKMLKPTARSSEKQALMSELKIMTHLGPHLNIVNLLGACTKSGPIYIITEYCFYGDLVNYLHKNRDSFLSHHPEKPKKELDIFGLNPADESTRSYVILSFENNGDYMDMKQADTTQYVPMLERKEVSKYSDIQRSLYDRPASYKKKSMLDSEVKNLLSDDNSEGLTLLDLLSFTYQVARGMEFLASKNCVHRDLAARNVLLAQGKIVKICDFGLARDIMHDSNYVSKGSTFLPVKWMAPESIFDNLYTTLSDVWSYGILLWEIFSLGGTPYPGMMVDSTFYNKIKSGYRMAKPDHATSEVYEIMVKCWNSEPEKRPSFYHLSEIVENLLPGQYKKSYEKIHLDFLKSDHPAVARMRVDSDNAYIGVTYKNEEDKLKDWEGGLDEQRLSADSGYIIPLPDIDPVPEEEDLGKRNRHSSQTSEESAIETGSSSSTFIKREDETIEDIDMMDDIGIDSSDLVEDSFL
Insulin-like growth factor 1 receptor (Homo sapiens), sequence (P08069 31-736 limits assumed): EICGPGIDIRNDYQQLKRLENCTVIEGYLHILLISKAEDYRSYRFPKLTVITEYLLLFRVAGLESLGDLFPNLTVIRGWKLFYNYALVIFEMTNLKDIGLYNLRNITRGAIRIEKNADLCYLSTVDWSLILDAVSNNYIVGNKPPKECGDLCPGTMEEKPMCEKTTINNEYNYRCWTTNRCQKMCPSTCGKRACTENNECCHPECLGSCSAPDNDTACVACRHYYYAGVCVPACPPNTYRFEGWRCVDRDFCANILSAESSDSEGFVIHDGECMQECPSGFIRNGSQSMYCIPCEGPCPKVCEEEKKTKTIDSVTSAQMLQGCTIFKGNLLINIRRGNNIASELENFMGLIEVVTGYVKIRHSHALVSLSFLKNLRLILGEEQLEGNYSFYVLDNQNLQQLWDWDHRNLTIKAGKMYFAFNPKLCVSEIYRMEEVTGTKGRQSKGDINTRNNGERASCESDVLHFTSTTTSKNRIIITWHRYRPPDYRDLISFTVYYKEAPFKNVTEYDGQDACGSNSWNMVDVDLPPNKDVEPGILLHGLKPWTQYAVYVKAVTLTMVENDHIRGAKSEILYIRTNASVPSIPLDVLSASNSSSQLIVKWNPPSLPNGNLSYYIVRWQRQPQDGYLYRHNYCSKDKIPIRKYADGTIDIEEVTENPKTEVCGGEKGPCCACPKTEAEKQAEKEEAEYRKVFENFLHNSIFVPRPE
Insulin-like growth factor 1 receptor (Homo sapiens), sequence (P08069 741-1367 limits assumed): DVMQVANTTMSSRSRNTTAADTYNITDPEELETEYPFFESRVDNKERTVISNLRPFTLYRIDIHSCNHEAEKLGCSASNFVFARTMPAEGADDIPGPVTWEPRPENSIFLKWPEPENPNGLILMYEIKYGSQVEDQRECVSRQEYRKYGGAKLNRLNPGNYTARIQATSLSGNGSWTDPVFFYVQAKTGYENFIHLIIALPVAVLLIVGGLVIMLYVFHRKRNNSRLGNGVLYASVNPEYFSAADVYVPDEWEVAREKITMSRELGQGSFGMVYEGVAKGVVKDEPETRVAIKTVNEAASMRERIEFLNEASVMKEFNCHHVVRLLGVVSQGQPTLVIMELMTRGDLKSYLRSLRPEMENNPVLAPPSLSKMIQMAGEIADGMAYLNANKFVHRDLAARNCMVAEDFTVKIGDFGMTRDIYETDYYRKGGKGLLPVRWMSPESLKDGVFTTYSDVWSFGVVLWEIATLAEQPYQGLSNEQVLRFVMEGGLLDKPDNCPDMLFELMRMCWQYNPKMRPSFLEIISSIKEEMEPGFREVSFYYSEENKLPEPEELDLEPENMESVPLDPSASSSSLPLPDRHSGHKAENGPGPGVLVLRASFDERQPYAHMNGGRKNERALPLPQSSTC
Ribosomal protein S6 kinase alpha-5 (Homo sapiens), sequence (O75582 whole entry, looked up): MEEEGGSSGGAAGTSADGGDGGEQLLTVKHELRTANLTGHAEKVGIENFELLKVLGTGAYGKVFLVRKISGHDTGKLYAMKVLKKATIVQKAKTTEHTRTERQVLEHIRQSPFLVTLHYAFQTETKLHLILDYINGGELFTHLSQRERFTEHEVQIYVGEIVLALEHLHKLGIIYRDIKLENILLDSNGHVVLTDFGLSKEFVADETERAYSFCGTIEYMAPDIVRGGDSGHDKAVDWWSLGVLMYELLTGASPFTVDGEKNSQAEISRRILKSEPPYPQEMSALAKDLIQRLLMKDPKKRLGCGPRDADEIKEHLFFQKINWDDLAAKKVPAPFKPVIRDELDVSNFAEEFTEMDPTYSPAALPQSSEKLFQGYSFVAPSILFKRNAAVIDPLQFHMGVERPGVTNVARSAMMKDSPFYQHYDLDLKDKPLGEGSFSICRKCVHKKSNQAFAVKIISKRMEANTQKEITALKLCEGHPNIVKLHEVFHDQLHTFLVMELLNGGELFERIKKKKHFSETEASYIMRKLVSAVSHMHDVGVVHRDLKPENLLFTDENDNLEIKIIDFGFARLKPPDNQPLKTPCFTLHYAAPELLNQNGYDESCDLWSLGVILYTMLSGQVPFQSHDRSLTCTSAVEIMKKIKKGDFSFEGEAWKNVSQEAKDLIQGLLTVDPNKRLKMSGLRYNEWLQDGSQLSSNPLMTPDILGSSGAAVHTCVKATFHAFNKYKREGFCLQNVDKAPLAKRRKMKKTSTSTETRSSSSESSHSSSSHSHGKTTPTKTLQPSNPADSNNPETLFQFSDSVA

SMILES | Activity [1] [%] | Activity [2] [%] | Activity [3] [%] | Activity [4] [%] | Activity [5] [%] | Activity [6] [%] | Activity [7] [%] | IC50 [8] [µM] | Activity [9] [%] | IC50 [10] [µM] | Activity [11] [%] | Activity (Saccharomyces cerevisiae) [%] | Activity [12] [%] | Activity [13] [%] | Activity [14] [%] | Activity [15] [%] | Activity [16] [%] | Activity [17] [%] | Activity [18] [%] | Activity [19] [%] | further results
O=C1NC(=O)C2=C1c1cn(c3ncccc13)CCOCCOCCOCCOCCn1cc2c2cccnc21 | 97 | 105 | 97 | 174 | 97 | 132 | 61 | > 10 | 97 | > 10 | 98 | 89 | 95 | 100 | 107 | 102 | 89 | 89 | 97 | 88 | IC50 [20]: > 10 µM; Activity [21]: 85%; Activity [22]: 112%; Activity [23]: 88%; Activity [24]: 94%; Activity [25]: 0%; Activity [26]: 94%; IC50 [27]: > 10 µM; Activity [28]: 102%; Activity [29]: 86%; Activity [30]: 86%; Activity [31]: 101%; IC50 [32]: > 10 µM; Activity [33]: 103%; Activity [34]: 93%; Activity [35]: 96%
O=C1NC(=O)C2=C1c1cn(c3ncccc13)CCOCCOCCOCCn1cc2c2cccnc21 | 93 | 82 | 97 | 194 | 72 | 129 | 58 | > 10 | 91 | > 10 | 100 | 84 | 92 | 67 | 110 | 88 | 61 | 90 | 107 | 85 | IC50 [20]: > 10 µM; Activity [21]: 97%; Activity [22]: 130%; Activity [23]: 84%; Activity [24]: 90%; Activity [25]: 0%; Activity [26]: 51%; IC50 [27]: 1.16 µM; Activity [28]: 101%; Activity [29]: 84%; Activity [30]: 85%; Activity [31]: 97%; IC50 [32]: > 10 µM; Activity [33]: 84%; Activity [34]: 92%; Activity [35]: 77%
